Measurements published in ChEMBL document CHEMBL1124773, “(Phosphinyloxy)acyl amino acid inhibitors of angiotensin converting enzyme. 2. Terminal amino acid analogues of (S)-1-[6-amino-2 [[hydroxy(4-phenylbutyl)phosphinyl]oxy]-1-oxohexyl]-L-proline” (J Med Chem, 1990).

What was measured:
[1] = biological target: T1, Angiotensin-converting enzyme (Rattus norvegicus) (UniProt P47820); assay: In vivo dose required to produce 50% inhibition against angiotensin I in normotensive rat after intravenous administration; assay type: functional, organism-based
T1 sequence (whole entry): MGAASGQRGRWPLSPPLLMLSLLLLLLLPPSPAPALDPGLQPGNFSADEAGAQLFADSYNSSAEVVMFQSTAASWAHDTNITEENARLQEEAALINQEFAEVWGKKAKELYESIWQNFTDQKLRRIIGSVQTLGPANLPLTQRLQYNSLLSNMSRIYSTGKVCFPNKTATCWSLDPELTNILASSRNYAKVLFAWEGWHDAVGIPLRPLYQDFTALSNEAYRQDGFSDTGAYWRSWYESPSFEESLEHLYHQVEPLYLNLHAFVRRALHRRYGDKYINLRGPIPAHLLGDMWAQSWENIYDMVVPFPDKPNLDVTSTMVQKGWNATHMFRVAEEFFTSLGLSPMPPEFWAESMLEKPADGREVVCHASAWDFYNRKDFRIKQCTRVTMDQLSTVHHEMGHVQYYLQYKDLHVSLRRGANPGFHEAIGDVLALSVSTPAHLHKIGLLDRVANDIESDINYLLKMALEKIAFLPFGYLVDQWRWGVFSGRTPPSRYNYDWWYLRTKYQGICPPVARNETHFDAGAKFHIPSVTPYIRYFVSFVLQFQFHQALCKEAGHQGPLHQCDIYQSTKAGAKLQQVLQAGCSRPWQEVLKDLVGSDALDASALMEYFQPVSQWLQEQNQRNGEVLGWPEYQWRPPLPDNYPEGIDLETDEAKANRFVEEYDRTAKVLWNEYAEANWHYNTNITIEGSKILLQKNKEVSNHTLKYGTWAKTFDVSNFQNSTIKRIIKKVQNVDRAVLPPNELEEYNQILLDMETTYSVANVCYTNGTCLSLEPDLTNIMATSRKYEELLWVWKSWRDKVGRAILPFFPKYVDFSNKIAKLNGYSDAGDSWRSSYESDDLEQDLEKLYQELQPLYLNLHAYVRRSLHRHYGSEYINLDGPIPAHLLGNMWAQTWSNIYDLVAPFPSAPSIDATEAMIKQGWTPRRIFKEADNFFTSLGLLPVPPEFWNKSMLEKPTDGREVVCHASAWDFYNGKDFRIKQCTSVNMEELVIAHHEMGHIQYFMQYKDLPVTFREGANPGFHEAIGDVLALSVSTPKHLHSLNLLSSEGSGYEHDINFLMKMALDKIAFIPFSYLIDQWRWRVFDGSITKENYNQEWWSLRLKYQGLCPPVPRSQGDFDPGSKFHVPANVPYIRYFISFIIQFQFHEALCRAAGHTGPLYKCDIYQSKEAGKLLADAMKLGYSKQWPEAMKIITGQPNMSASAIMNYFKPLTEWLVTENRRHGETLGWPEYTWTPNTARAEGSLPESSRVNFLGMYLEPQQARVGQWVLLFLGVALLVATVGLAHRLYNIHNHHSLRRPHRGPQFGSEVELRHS
How it was run: (§1)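 Conscious, unrestrained male Sprague-Dawley rats (225–275 g) with indwelling aortic and vena caval catheters, recovered ≥2 weeks. […] Compound given iv in 0.1 mL water or 5% NaHCO3, responses followed up to 70 min. Maximum % inhibition is the mean of four rats per dose; ED50 interpolated from plots of ≥3 doses.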

[2] = biological target: T1, Angiotensin-converting enzyme (Rattus norvegicus); assay: In vivo oral activity in normotensive rat and percent maximal inhibition of the angiotensin I pressor response; assay type: functional, organism-based
How it was run: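 Catheterized conscious, unrestrained male Sprague-Dawley rats (225–275 g), recovered ≥2 weeks. […] Oral dose in 0.1 mL water, 5% NaHCO3 or 1% agar suspension. Aortic pressure read by transducer for up to 280 min. Maximum % inhibition is the mean of four animals per dose.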

[3] = biological target: T2, Angiotensin-converting enzyme (Oryctolagus cuniculus, UniProt P12822); assay: Inhibition of rabbit lung angiotensin I converting enzyme (ACE) using hippuryl-histidyl-leucine as substrate; conditions: read-out: I50
T2 sequence (P12822 whole entry): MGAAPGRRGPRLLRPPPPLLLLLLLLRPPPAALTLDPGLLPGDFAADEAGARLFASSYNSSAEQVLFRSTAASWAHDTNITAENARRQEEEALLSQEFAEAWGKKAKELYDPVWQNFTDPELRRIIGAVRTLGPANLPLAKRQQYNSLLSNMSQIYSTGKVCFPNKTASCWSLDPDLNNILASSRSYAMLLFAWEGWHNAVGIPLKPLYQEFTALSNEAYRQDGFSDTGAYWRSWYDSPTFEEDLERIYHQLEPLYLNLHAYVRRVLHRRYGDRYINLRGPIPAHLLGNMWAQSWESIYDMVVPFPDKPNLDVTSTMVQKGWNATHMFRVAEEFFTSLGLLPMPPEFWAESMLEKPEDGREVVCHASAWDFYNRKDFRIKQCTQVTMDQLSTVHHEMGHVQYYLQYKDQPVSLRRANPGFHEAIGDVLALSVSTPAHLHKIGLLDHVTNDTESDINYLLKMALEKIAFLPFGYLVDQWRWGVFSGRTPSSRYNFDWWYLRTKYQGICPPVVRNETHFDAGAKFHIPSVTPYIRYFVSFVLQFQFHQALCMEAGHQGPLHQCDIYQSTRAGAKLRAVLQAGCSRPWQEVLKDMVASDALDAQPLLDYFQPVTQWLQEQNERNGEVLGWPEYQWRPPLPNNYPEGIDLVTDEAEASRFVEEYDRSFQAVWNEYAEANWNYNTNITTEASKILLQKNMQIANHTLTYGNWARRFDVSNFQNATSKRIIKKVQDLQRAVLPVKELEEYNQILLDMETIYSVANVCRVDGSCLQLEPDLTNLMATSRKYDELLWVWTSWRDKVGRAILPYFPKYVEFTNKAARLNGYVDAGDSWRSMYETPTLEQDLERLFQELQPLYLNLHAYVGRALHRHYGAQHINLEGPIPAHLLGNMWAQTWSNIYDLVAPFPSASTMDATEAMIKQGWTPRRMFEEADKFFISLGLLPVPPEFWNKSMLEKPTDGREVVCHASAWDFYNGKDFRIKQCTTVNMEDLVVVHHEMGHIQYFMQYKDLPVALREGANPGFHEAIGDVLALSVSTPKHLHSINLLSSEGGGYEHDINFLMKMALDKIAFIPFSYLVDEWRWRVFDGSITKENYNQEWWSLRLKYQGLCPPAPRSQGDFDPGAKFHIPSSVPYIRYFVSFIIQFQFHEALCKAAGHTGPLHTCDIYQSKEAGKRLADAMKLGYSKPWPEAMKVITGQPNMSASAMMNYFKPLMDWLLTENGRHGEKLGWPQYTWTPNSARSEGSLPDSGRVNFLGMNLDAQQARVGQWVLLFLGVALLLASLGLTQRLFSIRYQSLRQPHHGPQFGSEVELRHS

[4] = biological target: T1, Angiotensin-converting enzyme (Rattus norvegicus); assay: In vivo dose required to produce 50% inhibition against angiotensin I (AI) in normotensive rat after intravenous administration; assay type: functional, organism-based; how it was run: as §1
[5] = biological target: T2, Angiotensin-converting enzyme; assay: Evaluated for inhibitory activity against rabbit lung angiotensin I converting enzyme (ACE) using hippuryl-histidyl-leucine as substrate; conditions: read-out: I50

Compound	ED50 [1] [µmol/kg]	inhibition [2] [%]	IC50 [3] [nM]	ED50 [4] [µmol/kg]	IC50 [5] [nM]
NCCCC[C@H](OP(=O)(O)CCCCc1ccccc1)C(=O)N1CCC[C@H]1C(=O)O	0.063	90			
NCCCC[C@H](OP(=O)(O)CCCCc1ccccc1)C(=O)N1COC[C@H]1C(=O)O	0.677		145		
NCCCC[C@H](OP(=O)(O)CCCCc1ccccc1)C(=O)N1c2ccccc2C[C@H]1C(=O)O		13	4.4	< 0.014	
NCCCC[C@H](OP(=O)(O)CCCCc1ccccc1)C(=O)N(CC(=O)O)C1Cc2ccccc2C1	0.196				27
NCCCC[C@H](OP(=O)(O)CCCCc1ccccc1)C(=O)N(CC(=O)O)C1CCCCC1	0.106	31	22		
NCCCC[C@H](OP(=O)(O)CCCCc1ccccc1)C(=O)N1C[C@H](c2ccccc2)C[C@H]1C(=O)O			270		
NCCCC[C@H](OP(=O)(O)CCCCc1ccccc1)C(=O)N1CSC[C@H]1C(=O)O	0.124	46	91		
NCCCC[C@H](OP(=O)(O)CCCCc1ccccc1)C(=O)N(CC(=O)O)c1ccccc1	0.136	53			29
NCCCC[C@H](OP(=O)(O)CCCCc1ccccc1)C(=O)N1C[C@H](O)C[C@H]1C(=O)O	0.339		140		
NCCCC[C@H](OP(=O)(O)CCCCc1ccccc1)C(=O)N1CCS[C@H]1C(=O)O	0.163	50	81		
NCCCC[C@H](OP(=O)(O)CCCCc1ccccc1)C(=O)N1C[C@@H](Sc2ccccc2)C[C@H]1C(=O)O	0.047	15	3		
NCCCC[C@H](OP(=O)(O)CCCCc1ccccc1)C(=O)N1[C@H](C(=O)O)C[C@@H]2CCCC[C@@H]21	0.1	14	28		
NCCCC[C@H](OP(=O)(O)CCCCc1ccccc1)C(=O)N1C[C@@H](F)C[C@H]1C(=O)O			160		
NCCCC[C@H](OP(=O)(O)CCCCc1ccccc1)C(=O)N1C[C@H](F)C[C@H]1C(=O)O			320		
CS[C@H]1C[C@@H](C(=O)O)N(C(=O)[C@H](CCCCN)OP(=O)(O)CCCCc2ccccc2)C1	0.059	8	9.7		
NCCCC[C@H](OP(=O)(O)CCCCc1ccccc1)C(=O)N1C[C@@H](C2CCCCC2)C[C@H]1C(=O)O	0.06	33	11		

Further compounds by falling IC50 [3], results first:

ED50 [1] [µmol/kg]	inhibition [2] [%]	IC50 [3] [nM]	ED50 [4] [µmol/kg]	IC50 [5] [nM]	Compound
0.162	49	170			NCCCC[C@H](OP(=O)(O)CCCCc1ccccc1)C(=O)N1CC(F)(F)C[C@H]1C(=O)O
0.105	73	43			NCCCC[C@H](OP(=O)(O)CCCCc1ccccc1)C(=O)N1CC=C[C@H]1C(=O)O
0.043	40	39			COc1ccc(N(CC(=O)O)C(=O)[C@H](CCCCN)OP(=O)(O)CCCCc2ccccc2)cc1
0.04	62	35			COc1ccc(N(CC(=O)O)C(=O)[C@H](CCCCN)OP(=O)(O)CCCCc2ccccc2)cc1OC
0.11	15	31			NCCCC[C@H](OP(=O)(O)CCCCc1ccccc1)C(=O)N1C[C@H](C2CCCCC2)C[C@H]1C(=O)O
	41	26	0.035		NCCCC[C@H](OP(=O)(O)CCCCc1ccccc1)C(=O)N1[C@H](C(=O)O)C[C@@H]2CCC[C@@H]21
0.033	69	25			NCCCC[C@H](OP(=O)(O)CCCCc1ccccc1)C(=O)N1C[C@@H](O)C[C@H]1C(=O)O
0.1	69	24			NCCCC[C@H](OP(=O)(O)CCCCc1ccccc1)C(=O)N(CC(=O)O)c1ccc2c(c1)OCO2
0.14	45	16			CSC1(SC)C[C@@H](C(=O)O)N(C(=O)[C@H](CCCCN)OP(=O)(O)CCCCc2ccccc2)C1
0.031	16	9.3			CS[C@@H]1C[C@@H](C(=O)O)N(C(=O)[C@H](CCCCN)OP(=O)(O)CCCCc2ccccc2)C1
0.037	58	3.5			NCCCC[C@H](OP(=O)(O)CCCCc1ccccc1)C(=O)N1C[C@@H](c2ccccc2)C[C@H]1C(=O)O
0.066	11	2.6			NCCCC[C@H](OP(=O)(O)CCCCc1ccccc1)C(=O)N1C[C@H](Sc2ccccc2)C[C@H]1C(=O)O
0.018	51	1.5			NCCCC[C@H](OP(=O)(O)CCCCc1ccccc1)C(=O)N1CC2(C[C@H]1C(=O)O)SCCS2
0.026	14	1			NCCCC[C@H](OP(=O)(O)CCCCc1ccccc1)C(=O)N1C[C@@H](Cc2ccccc2)C[C@H]1C(=O)O
